The text below walks through data of ChEMBL document CHEMBL4138073, “Synthesis and biological evaluation of 8-hydroxy-2,7-naphthyridin-2-ium salts as novel inhibitors of acetylcholinesterase (AChE) and butyrylcholinesterase (BChE)” (Medchemcomm, 2017).

In data set [1] the target is Cholinesterase (Equus caballus) (UniProt P81908). Description: Inhibition of horse serum BChE at 10 uM using butyrylthiocholine chloride substrate by spectrophotometry based Ellman's assay. In a few lines:
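Ellman kinetic assay in microplates: equine serum BChE (final 0.350 U/ml) added last to start reaction; butyrylthiocholine chloride pseudo-substrate with DTNB; absorbance at 412 nm; 25 °C (room temperature). Tris-HCl 50 mM pH 8 buffer with DMSO ≤0.05% final. Compound absorbance read before enzyme addition as blank. Physostigmine 10 µM final as positive control. Primary screen at 10 µM.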
For orientation: In Ellman's method for cholinesterases, released thiocholine reacts with DTNB.

The target in data set [2] is Acetylcholinesterase (Electrophorus electricus, UniProt O42275). The experiment in a line: Inhibition of electric eel AChE at using acetylthiocholine iodide substrate by spectrophotometry based Ellman's assay.
Acetylcholinesterase, sequence (O42275 whole entry): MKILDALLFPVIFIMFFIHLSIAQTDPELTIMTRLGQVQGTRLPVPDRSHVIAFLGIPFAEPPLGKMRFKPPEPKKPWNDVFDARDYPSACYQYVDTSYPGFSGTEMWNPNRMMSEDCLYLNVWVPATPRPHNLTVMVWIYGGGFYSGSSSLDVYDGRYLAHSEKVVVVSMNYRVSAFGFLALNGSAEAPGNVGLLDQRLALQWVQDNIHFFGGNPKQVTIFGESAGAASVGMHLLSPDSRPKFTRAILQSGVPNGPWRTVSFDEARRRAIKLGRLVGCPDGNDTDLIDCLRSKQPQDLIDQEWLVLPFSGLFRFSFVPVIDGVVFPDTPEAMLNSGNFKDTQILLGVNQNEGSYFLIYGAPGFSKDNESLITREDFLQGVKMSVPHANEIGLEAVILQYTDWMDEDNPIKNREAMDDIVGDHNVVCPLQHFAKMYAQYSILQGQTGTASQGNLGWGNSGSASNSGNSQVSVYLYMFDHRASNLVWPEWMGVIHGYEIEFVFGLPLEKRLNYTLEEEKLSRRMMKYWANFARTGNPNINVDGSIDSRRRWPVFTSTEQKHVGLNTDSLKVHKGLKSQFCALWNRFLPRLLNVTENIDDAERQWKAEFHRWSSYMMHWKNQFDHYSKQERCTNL
Data set [3] deals with Cholinesterase (Equus caballus, UniProt P81908). Description: Inhibition of horse serum BChE at using butyrylthiocholine chloride substrate by spectrophotometry based Ellman's assay.
Cholinesterase, sequence (P81908 whole entry): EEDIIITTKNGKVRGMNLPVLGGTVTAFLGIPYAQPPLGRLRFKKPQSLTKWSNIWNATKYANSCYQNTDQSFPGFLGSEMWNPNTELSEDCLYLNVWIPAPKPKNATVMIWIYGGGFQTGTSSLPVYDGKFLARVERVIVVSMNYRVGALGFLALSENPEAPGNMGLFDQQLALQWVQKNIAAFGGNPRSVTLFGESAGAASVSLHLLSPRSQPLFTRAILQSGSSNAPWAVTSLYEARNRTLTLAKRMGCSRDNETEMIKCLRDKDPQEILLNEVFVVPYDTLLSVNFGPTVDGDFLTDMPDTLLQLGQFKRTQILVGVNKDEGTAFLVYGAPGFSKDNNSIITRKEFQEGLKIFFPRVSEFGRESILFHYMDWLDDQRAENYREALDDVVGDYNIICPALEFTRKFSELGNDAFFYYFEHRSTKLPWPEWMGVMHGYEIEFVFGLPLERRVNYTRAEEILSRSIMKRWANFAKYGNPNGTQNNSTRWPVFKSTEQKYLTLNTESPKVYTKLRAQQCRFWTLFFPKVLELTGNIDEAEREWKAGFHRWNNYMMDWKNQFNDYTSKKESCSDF
Data set [4] is described as follows: Dissociation constant, pKa of the compound at 52 uM at pH 2.3 to 12.3 by UV-Vis spectroscopy. The format is physicochemical.

Activity calls are given as the source filed them. The rule behind the calls is not given here.

Cholinesterase (Equus caballus), sequence (P81908 whole entry): as above

For `CC[n+]1ccc2cc(-c3ccc4ccccc4c3)nc(O)c2c1`, the inhibition in data set [1] was determined as 59.5%. In the case of `CC[n+]1ccc2c3c(nc(O)c2c1)-c1ccccc1C3`, in data set [1], the inhibition is 77.3%. This compound came in with an IC50 in data set [2] of 1550 nM. In data set [1], `CC[n+]1ccc2cc(-c3ccccn3)nc(O)c2c1` gave an inhibition of 48.5%.

In data set [1], `Oc1nc(-c2ccc3ccccc3c2)cc2cc[n+](Cc3ccccc3)cc12` showed an inhibition of 97.1%. The IC50 came to 2880 nM in data set [3] and 990 nM in data set [2].

Consider `CC[n+]1ccc2cc(-c3ccccc3)nc(O)c2c1`, for which, in data set [1], the inhibition stood at 45.9%.

For `Oc1nc2c(c3cc[n+](Cc4ccccc4)cc13)CCc1ccccc1-2`, the inhibition result in data set [1] is “inactive”. The same measure, in the same setting: to `C[n+]1ccc2cc(-c3ccccc3)[nH]c(=O)c2c1` belongs 51.6%. `C[n+]1ccc2cc(-c3ccccc3)nc(O)c2c1` came in with a pKa at 52 µM in data set [4] of 8.7. As for `Oc1nc(-c2ccccc2)cc2cc[n+](Cc3ccccc3)cc12`, the inhibition in data set [1] turned out to be 76.4%. For the same compound, the results for the IC50 in data set [3] and in data set [2] were 4990 nM and 2570 nM, respectively.

A word on the inhibition: it is the change of the read-out against control, counted positive when it falls. What is called IC50 is the concentration needed to halve the response being measured. One may read the pKa as the negative logarithm of the acid dissociation constant. Read a low pKa as a group that gives up its proton readily.
